# Results as given in ChEMBL document CHEMBL5303300, “EUbOPEN Chemogenomics Library - Multiplex” (2023).
# Where “and” joins values, the source holds several entries; their conditions need not be identical. Identical values can stand only once.
# Test system: Fibroblast
# Assay: Multiplex assay against human fibroblast
# Format: toxicity, cell-based
# Settings: number of replicates 2
# Outline: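 Compound was added to live cells that had been stained at seeding with Hoechst33342, BioTracker Green Microtubule Cytoskeleton Dye, MitoTracker Red and Annexin V Alexa Fluor 680, and imaging followed on a CQ1 microscope at 37°C and 5% CO2. CellPathfinder machine-learning gating divided cells into Hoechst high-intensity objects or normal cells, normal cells into healthy, pyknosed or fragmented nuclei, and pyknosed cells into mitotic or apoptotic. Tubulin, mitochondrial-mass and membrane-permeability phenotypes are per cents of healthy-nucleus cells.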
# [1] = 12 h, 1 µM, compound concentration 1 uM
# [2] = 12 h, 10 µM, compound concentration 10 uM
# [3] = 24 h, 1 µM, compound concentration 1 uM
# [4] = 24 h, 10 µM, compound concentration 10 uM
# [5] = 48 h, 1 µM, compound concentration 1 uM
# [6] = 48 h, 10 µM, compound concentration 10 uM
smiles,measurement,setting,value
CC(C)NC(=O)[C@H]1CCC[C@H]1Nc1nc(Nc2ccc(C(=O)N(C)C3CCN(C)CC3)cc2)ncc1Cl,Population Apoptotic (%),[1],45% and 33%
same,Population Fragmented Nuclei (%),[1],7% and 8%
same,Population Healthy Nuclei (%),[1],62% and 61%
same,Population Hoechst High Intensity Objects (%),[1],0%
same,Population Membrane Permeable-Phenotype (%),[1],8%
same,Population Mitochondria Different-Phenotype (%),[1],0% and 2%
same,Population Mitotic Cells (%),[1],54% and 66%
same,Population Normal (%),[1],100%
same,Population Pyknosed Nuclei (%),[1],30% and 29%
same,Population Tubulin-Different-Phenotype (%),[1],20% and 12%
same,Total Cell Count,[1],109 and 134
same,Population Apoptotic (%),[2],62% and 51%
same,Population Fragmented Nuclei (%),[2],19% and 12%
same,Population Healthy Nuclei (%),[2],62% and 75%
same,Population Hoechst High Intensity Objects (%),[2],0%
same,Population Membrane Permeable-Phenotype (%),[2],0% and 4%
same,Population Mitochondria Different-Phenotype (%),[2],3% and 6%
same,Population Mitotic Cells (%),[2],37% and 48%
same,Population Normal (%),[2],100%
same,Population Pyknosed Nuclei (%),[2],18% and 12%
same,Population Tubulin-Different-Phenotype (%),[2],51% and 44%
same,Total Cell Count,[2],177 and 250
same,Population Apoptotic (%),[3],48% and 58%
same,Population Fragmented Nuclei (%),[3],8% and 10%
same,Population Healthy Nuclei (%),[3],60% and 59%
same,Population Hoechst High Intensity Objects (%),[3],0%
same,Population Membrane Permeable-Phenotype (%),[3],14% and 7%
same,Population Mitochondria Different-Phenotype (%),[3],0%
same,Population Mitotic Cells (%),[3],51% and 41%
same,Population Normal (%),[3],100%
same,Population Pyknosed Nuclei (%),[3],30%
same,Population Tubulin-Different-Phenotype (%),[3],16% and 13%
same,Total Cell Count,[3],127 and 136
same,Population Apoptotic (%),[4],65% and 66%
same,Population Fragmented Nuclei (%),[4],16% and 13%
same,Population Healthy Nuclei (%),[4],64% and 71%
same,Population Hoechst High Intensity Objects (%),[4],0%
same,Population Membrane Permeable-Phenotype (%),[4],2% and 0%
same,Population Mitochondria Different-Phenotype (%),[4],9% and 6%
same,Population Mitotic Cells (%),[4],34% and 33%
same,Population Normal (%),[4],100%
same,Population Pyknosed Nuclei (%),[4],18% and 15%
same,Population Tubulin-Different-Phenotype (%),[4],40% and 28%
same,Total Cell Count,[4],171 and 258
same,Population Apoptotic (%),[5],67% and 75%
same,Population Fragmented Nuclei (%),[5],14%
same,Population Healthy Nuclei (%),[5],62% and 59%
same,Population Hoechst High Intensity Objects (%),[5],0%
same,Population Membrane Permeable-Phenotype (%),[5],8% and 4%
same,Population Mitochondria Different-Phenotype (%),[5],0% and 1%
same,Population Mitotic Cells (%),[5],32% and 24%
same,Population Normal (%),[5],100%
same,Population Pyknosed Nuclei (%),[5],22% and 26%
same,Population Tubulin-Different-Phenotype (%),[5],15% and 11%
same,Total Cell Count,[5],127 and 141
same,Population Apoptotic (%),[6],78% and 82%
same,Population Fragmented Nuclei (%),[6],17% and 12%
same,Population Healthy Nuclei (%),[6],64% and 69%
same,Population Hoechst High Intensity Objects (%),[6],0%
same,Population Membrane Permeable-Phenotype (%),[6],4% and 5%
same,Population Mitochondria Different-Phenotype (%),[6],6% and 2%
same,Population Mitotic Cells (%),[6],21% and 17%
same,Population Normal (%),[6],99% and 100%
same,Population Pyknosed Nuclei (%),[6],17% and 18%
same,Population Tubulin-Different-Phenotype (%),[6],36% and 18%
same,Total Cell Count,[6],160 and 243
COC(=O)Nc1nc2c(s1)-c1c(c(-c3cccnc3)nn1-c1ccc(C3(N(C)C)CC3)cc1)CC2.Cl.Cl,Population Apoptotic (%),[1],38% and 45%
same,Population Fragmented Nuclei (%),[1],50% and 26%
same,Population Healthy Nuclei (%),[1],40% and 52%
same,Population Hoechst High Intensity Objects (%),[1],0%
same,Population Membrane Permeable-Phenotype (%),[1],5% and 6%
same,Population Mitochondria Different-Phenotype (%),[1],0%
same,Population Mitotic Cells (%),[1],61% and 54%
same,Population Normal (%),[1],99% and 100%
same,Population Pyknosed Nuclei (%),[1],9% and 21%
same,Population Tubulin-Different-Phenotype (%),[1],29% and 31%
same,Total Cell Count,[1],378 and 219
same,Population Apoptotic (%),[2],62% and 41%
same,Population Fragmented Nuclei (%),[2],31% and 34%
same,Population Healthy Nuclei (%),[2],55% and 57%
same,Population Hoechst High Intensity Objects (%),[2],0%
same,Population Membrane Permeable-Phenotype (%),[2],13% and 11%
same,Population Mitochondria Different-Phenotype (%),[2],2% and 4%
same,Population Mitotic Cells (%),[2],37% and 58%
same,Population Normal (%),[2],100% and 99%
same,Population Pyknosed Nuclei (%),[2],12% and 8%
same,Population Tubulin-Different-Phenotype (%),[2],63% and 52%
same,Total Cell Count,[2],218 and 427
same,Population Apoptotic (%),[3],60% and 87%
same,Population Fragmented Nuclei (%),[3],50% and 24%
same,Population Healthy Nuclei (%),[3],42% and 60%
same,Population Hoechst High Intensity Objects (%),[3],0%
same,Population Membrane Permeable-Phenotype (%),[3],4%
same,Population Mitochondria Different-Phenotype (%),[3],2% and 3%
same,Population Normal (%),[3],99% and 100%
same,Population Pyknosed Nuclei (%),[3],6% and 15%
same,Population Tubulin-Different-Phenotype (%),[3],20% and 31%
same,Total Cell Count,[3],350 and 202
same,Population Apoptotic (%),[4],65% and 52%
same,Population Fragmented Nuclei (%),[4],34% and 36%
same,Population Healthy Nuclei (%),[4],55% and 57%
same,Population Hoechst High Intensity Objects (%),[4],0%
same,Population Membrane Permeable-Phenotype (%),[4],11% and 5%
same,Population Mitochondria Different-Phenotype (%),[4],4% and 3%
same,Population Mitotic Cells (%),[4],34% and 48%
same,Population Normal (%),[4],100% and 99%
same,Population Pyknosed Nuclei (%),[4],10% and 5%
same,Population Tubulin-Different-Phenotype (%),[4],53% and 44%
same,Total Cell Count,[4],225 and 437
same,Population Apoptotic (%),[5],52% and 74%
same,Population Fragmented Nuclei (%),[5],51% and 29%
same,Population Healthy Nuclei (%),[5],43% and 56%
same,Population Hoechst High Intensity Objects (%),[5],0%
same,Population Membrane Permeable-Phenotype (%),[5],6% and 5%
same,Population Mitochondria Different-Phenotype (%),[5],2% and 0%
same,Population Mitotic Cells (%),[5],47% and 25%
same,Population Normal (%),[5],99% and 100%
same,Population Pyknosed Nuclei (%),[5],5% and 13%
same,Population Tubulin-Different-Phenotype (%),[5],12% and 21%
same,Total Cell Count,[5],339 and 195
same,Population Apoptotic (%),[6],57% and 73%
same,Population Fragmented Nuclei (%),[6],38% and 39%
same,Population Healthy Nuclei (%),[6],58% and 53%
same,Population Hoechst High Intensity Objects (%),[6],0%
same,Population Membrane Permeable-Phenotype (%),[6],3% and 0%
same,Population Mitochondria Different-Phenotype (%),[6],3% and 1%
same,Population Mitotic Cells (%),[6],42% and 26%
same,Population Normal (%),[6],100% and 99%
same,Population Pyknosed Nuclei (%),[6],3% and 6%
same,Population Tubulin-Different-Phenotype (%),[6],42% and 17%
same,Total Cell Count,[6],223 and 418
